Data taken from ChEMBL document CHEMBL1123595, “Synthesis and antilipolytic activities of quinolyl carbanilates and related analogues” (J Med Chem, 1987).

Assays:
[1] = (§1) Concentration required for inhibition of free fatty acid liberation in Canine myocardial lipase assay; assay type: functional, tissue-based, Canis lupus familiaris, Myocardium
Rattus norvegicus [2] = organism: Rattus norvegicus; assay: Concentration required for inhibition of adipocyte lipolysis in rat adipocyte assay was determined; assay type: functional
In short: (§2)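 Abdominal fat pads from male rats (200–250 g) were collagenase-digested for 1 h at 37 °C in Krebs-bicarbonate buffer gassed with 95:5 O2/CO2, then washed twice. Cells were stimulated with epinephrine (3 µM) plus methylisobutylxanthine (10 µM). Compound was added from DMSO or water stock and incubated 1 h at 37 °C. The run was stopped on ice, and glycerol in the aqueous phase was measured by glycerol dehydrogenase (NAD→NADH).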

Rattus norvegicus [3] = organism: Rattus norvegicus; assay: Percent inhibition of adipocyte lipolysis in rat adipocyte assay was determined at 3 uM concentration.; assay type: functional
In short: (§3)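 Abdominal fat pads from male rats (200–250 g) in Krebs-bicarbonate buffer gassed 95:5 O2/CO2, collagenase-digested 1 h at 37 °C, washed twice. Lipolysis stimulated with epinephrine (3 µM) plus methylisobutylxanthine (10 µM); compounds added from 20 mM DMSO or water stock (final DMSO 1%). Incubated 1 h at 37 °C under O2/CO2, stopped on ice. Medium glycerol measured by glycerol dehydrogenase (NAD to NADH).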

Canis lupus familiaris [4] = organism: Canis lupus familiaris; assay: Percent inhibition of free fatty acid liberation at 100 uM was determined in Canine myocardial lipase assay
In short: (§4)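 Lipases were extracted from washed canine heart membranes with buffer, heparin and a little Triton X-100. The reaction ran in an oil-water emulsion of triolein with [3H]triolein tracer, 50 mM Tris pH 6.8 and 0.5% BSA. Compound was at 100 µM (3.0% DMSO final), tested in duplicate. Released [3H]oleic acid was extracted into hexane, separated from triolein and scintillation counted.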

Rattus norvegicus [5] = organism: Rattus norvegicus; assay: Percent inhibition of adipocyte lipolysis in rat adipocyte assay was determined at 30 uM concentration.; assay type: functional; in short: as §2
Canis lupus familiaris [6] = organism: Canis lupus familiaris; assay: Percentage inhibition of free fatty acid liberation at 100 uM determined in canine myocardial lipase assay; assay type: functional; in short: as §4
Rattus norvegicus [7] = organism: Rattus norvegicus; assay: Percent inhibition of adipocyte lipolysis in rat adipocyte assay was determined at 200 uM concentration.; assay type: functional
In short: (§5)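 Rat adipocytes were prepared by collagenase digestion of abdominal fat pads from male rats (200–250 g) in gassed Krebs-bicarbonate buffer. Lipolysis was driven by 3 µM epinephrine plus 10 µM methylisobutylxanthine. Compound was added from a 20 mM DMSO or water stock to a final 200 µM (1% DMSO), then incubated 1 h at 37 °C under 95:5 O2/CO2. Released glycerol was quantified with glycerol dehydrogenase.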

Rattus norvegicus [8] = organism: Rattus norvegicus; assay: Percent inhibition of adipocyte lipolysis in rat adipocyte assay was determined at 100 uM concentration.; assay type: functional; in short: as §3
[9] = as §1; assay type: tissue-based, Canis lupus familiaris, Myocardium
Rattus norvegicus [10] = organism: Rattus norvegicus; assay: Percent inhibition of adipocyte lipolysis in rat adiposite assay was determined at 3 uM concentration.; assay type: functional; in short: as §3
Rattus norvegicus [11] = organism: Rattus norvegicus; assay: Concentration required for inhibition of adipocyte lipolysis in rat adipocyte assay was determined at 3 uM concentration.; assay type: functional; in short: as §3
Rattus norvegicus [12] = organism: Rattus norvegicus; assay: Percent inhibition of adipocyte lipolysis in rat adipocyte assay was determined at 3 uM; assay type: functional; in short: as §3
Rattus norvegicus [13] = organism: Rattus norvegicus; assay: Inhibitory concentration (IC50) of adipocyte lipolysis in rat adipocyte assay was determined
Rattus norvegicus [14] = organism: Rattus norvegicus; assay: Percent inhibition of adipocyte lipolysis in rat adipocyte assay was determined at 100 uM; assay type: functional; in short: as §2
Rattus norvegicus [15] = organism: Rattus norvegicus; assay: Concentration required for inhibition of adipocyte lipolysis in rat adipocyte assay was determined at 200 uM concentration.; assay type: functional; in short: as §5

COc1cccc(NC(=O)Oc2cccc3cccnc23)c1
IC50 [1]: 18 µM | IC50 (Rattus norvegicus [2]): 7 µM

O=C(Nc1ccc(Br)cc1)Oc1cccc2cccnc12
IC50 [1]: 80 µM | inhibition at 3 µM (Rattus norvegicus [3]): 5%

COc1ccc(OC(=O)Nc2cccc3cccnc23)cc1
inhibition (Canis lupus familiaris [4]): 75% | inhibition at 30 µM (Rattus norvegicus [5]): 3%

COc1ccc(CNC(=O)Oc2cccc3cccnc23)cc1
inhibition (Canis lupus familiaris [6]): 72% | IC50 (Rattus norvegicus [2]): 5.8 µM

COc1ccccc1NC(=O)Oc1cccc2ncccc12
IC50 [1]: 48 µM | inhibition at 200 µM (Rattus norvegicus [7]): 31%

COc1ccc(CCNC(=O)Oc2ccc3cccnc3c2)cc1
inhibition (Canis lupus familiaris [6]): 97% | inhibition at 100 µM (Rattus norvegicus [8]): 84%

COc1ccccc1OC(=O)Nc1cccc2cccnc12
IC50 [9]: 20 µM | IC50 (Rattus norvegicus [2]): 30 µM

O=C(Nc1ccccc1)Oc1cccc2cccnc12
inhibition (Canis lupus familiaris [6]): 69% | inhibition at 3 µM (Rattus norvegicus [3]): 28%

Cc1ccc2cccc(OC(=O)Nc3ccc(Br)cc3)c2n1
inhibition (Canis lupus familiaris [6]): 68% | inhibition at 3 µM (Rattus norvegicus [3]): 5%

Cc1cccc(NC(=O)Oc2cccc3cccnc23)c1
inhibition (Canis lupus familiaris [6]): 64% | Inhibition (Rattus norvegicus [10]): 84%

COc1ccc(NC(=O)Oc2cccc3ocnc23)cc1
IC50 [1]: 7 µM | IC50 (Rattus norvegicus [2]): 2.4 µM

O=C(NCCCCCCNC(=O)ON=C1CCCCC1)ON=C1CCCCC1
IC50 [1]: 4 µM | IC50 (Rattus norvegicus [2]): 1 µM

C[C@@H](NC(=O)Oc1cccc2cccnc12)c1ccccc1
inhibition (Canis lupus familiaris [6]): 76% | IC50 (Rattus norvegicus [2]): 35 µM

O=C(Nc1ccccc1)Oc1ccc(Cl)c2cccnc12
inhibition (Canis lupus familiaris [6]): 69% | inhibition at 3 µM (Rattus norvegicus [3]): 4%

COc1ccc(CC(=O)Oc2cccc3cccnc23)cc1
inhibition (Canis lupus familiaris [6]): 0% | inhibition at 100 µM (Rattus norvegicus [8]): 74%

COc1ccc(NC(=O)Oc2cccc3cccnc23)c(OC)c1
inhibition (Canis lupus familiaris [6]): 65% | IC50 (Rattus norvegicus [11]): 0.2 µM

CC(NC(=O)Oc1cccc2cccnc12)c1ccccc1 (centres undefined)
inhibition (Canis lupus familiaris [4]): 74% | IC50 (Rattus norvegicus [2]): 35 µM

CCOC(=O)c1ccc(NC(=O)Oc2ccc3cccnc3c2)cc1
inhibition (Canis lupus familiaris [4]): 46% | inhibition at 200 µM (Rattus norvegicus [7]): 18%

Cc1ccccc1NC(=O)Oc1cccc2cccnc12
inhibition (Canis lupus familiaris [6]): 7% | inhibition at 3 µM (Rattus norvegicus [11]): 40%

O=C(Nc1cccc(Cl)c1)Oc1cccc2cccnc12
inhibition (Canis lupus familiaris [6]): 41% | inhibition at 3 µM (Rattus norvegicus [12]): 5%

COc1cccc(NC(=O)Oc2ccc3cccnc3c2)c1
inhibition (Canis lupus familiaris [4]): 52% | inhibition at 200 µM (Rattus norvegicus [7]): 25%

O=C(Nc1ccccc1Cl)Oc1ccc2cccnc2c1
inhibition (Canis lupus familiaris [6]): 6%

COc1ccccc1NC(=O)Nc1cccc2cccnc12
IC50 [9]: 73 µM | inhibition at 200 µM (Rattus norvegicus [7]): 4%

COc1ccc(OC)c(NC(=O)Oc2cccc3cccnc23)c1
IC50 [1]: 48 µM | IC50 (Rattus norvegicus [2]): 10 µM

COc1ccc(C(=O)Oc2cccc3cccnc23)cc1
inhibition (Canis lupus familiaris [6]): 13% | inhibition at 200 µM (Rattus norvegicus [7]): 49%

Cc1ccc2cccc(OC(=O)Nc3ccccc3)c2n1
inhibition (Canis lupus familiaris [6]): 68% | inhibition at 3 µM (Rattus norvegicus [3]): 29%

COc1ccccc1NC(=O)Oc1ccc2cccnc2c1
IC50 [9]: 48 µM | IC50 (Rattus norvegicus [2]): 80 µM

Cc1ccc(NC(=O)Oc2cccc3cccnc23)cc1
inhibition (Canis lupus familiaris [6]): 63% | Inhibition (Rattus norvegicus [10]): 76%

COc1ccccc1NC(=O)Oc1cccc2cccnc12
IC50 [9]: 40 µM | IC50 (Rattus norvegicus [2]): 7 µM

O=C(O)c1cccnc1 [NIACIN]
IC50 [9]: 13 µM

COc1ccc(NC(=O)Oc2cccc3ncccc23)cc1
inhibition (Canis lupus familiaris [4]): 63% | inhibition at 30 µM (Rattus norvegicus [5]): 1%

COc1ccc(NC(=O)Oc2cccc3ccc(C)nc23)cc1
inhibition (Canis lupus familiaris [6]): 68% | IC50 (Rattus norvegicus [2]): 0.2 µM

COc1ccccc1NC(=O)Oc1ccc2ncccc2c1
IC50 [9]: 42 µM | IC50 (Rattus norvegicus [2]): 30 µM

O=C(Nc1ccccc1C(F)(F)F)Oc1ccc2cccnc2c1
inhibition (Canis lupus familiaris [6]): 12%

CCOC(=O)c1ccc(NC(=O)Oc2cccc3cccnc23)cc1
IC50 [9]: 200 µM | inhibition at 200 µM (Rattus norvegicus [7]): 44%

COc1ccc(NC(=O)Oc2ccc(S(=O)(=O)O)c3cccnc23)cc1
inhibition (Canis lupus familiaris [6]): 83% | inhibition at 200 µM (Rattus norvegicus [7]): 14%

COc1ccc(NC(=O)Oc2ccc3cccnc3c2)cc1
inhibition (Canis lupus familiaris [6]): 60% | inhibition at 30 µM (Rattus norvegicus [5]): 0%

COc1ccc(NC(=O)Oc2cccc3cccnc23)cc1
IC50 [1]: 17 µM | IC50 (Rattus norvegicus [13]): 0.1 µM

COc1ccc(NC(=O)COc2cccc3cccnc23)cc1
inhibition (Canis lupus familiaris [4]): 7% | inhibition at 100 µM (Rattus norvegicus [14]): 26%

O=C(Nc1cccc(C(F)(F)F)c1)Oc1cccc2cccnc12
inhibition (Canis lupus familiaris [6]): 56% | inhibition at 3 µM (Rattus norvegicus [11]): 7%

O=C(Nc1ccc(Cl)cc1)Oc1cccc2cccnc12
inhibition (Canis lupus familiaris [6]): 58% | inhibition at 3 µM (Rattus norvegicus [3]): 52%

Cc1ccccc1NC(=O)Oc1ccc2cccnc2c1
inhibition (Canis lupus familiaris [6]): 45% | inhibition at 200 µM (Rattus norvegicus [15]): 20%

Cc1cnc(C(=O)O)c[n+]1[O-] [ACIPIMOX]
IC50 [1]: 39 µM

COc1ccc(CCNC(=O)Oc2cccc3cccnc23)cc1
inhibition (Canis lupus familiaris [6]): 70% | inhibition at 100 µM (Rattus norvegicus [8]): 98%

O=C(Nc1ccccc1Cl)Oc1cccc2cccnc12
inhibition (Canis lupus familiaris [6]): 1%

O=C(Nc1ccccc1)Oc1c(Cl)cc(Cl)c2cccnc12
IC50 [1]: 56 µM | inhibition at 200 µM (Rattus norvegicus [7]): 28%

COc1ccc(NC(=O)Oc2ccc3ncccc3c2)cc1
inhibition (Canis lupus familiaris [4]): 64% | inhibition at 30 µM (Rattus norvegicus [5]): 8%
